Results reported in ChEMBL document CHEMBL3259537, “Design of a truncated cardiotoxin-I analogue with potent insulinotropic activity” (J Med Chem, 2014).
The source made the active and inactive calls. The calls are words filed in the database; no cut-off is given here.

Experiments:
[1] = Cytotoxicity against rat INS-1E cells by LDH assay; format: cell-based
Outline: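 INS-1E cells were seeded at 2×10^4 cells/well and grown 24 h at 37 °C, then exposed to increasing peptide concentrations in serum-free medium. LDH released into the medium from dead cells was measured with a commercial kit and expressed as % of maximum LDH release after cell lysis.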

[2] = Induction of intracellular calcium release in rat INS-1E cells by fluorescence assay; format: functional, cell-based
Outline: (§1)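 INS-1E cells were harvested by scraping (5×10^5 cells/mL) and loaded 30 min at 37 °C with 4 μM Fura-2-AM plus 2.5 mM probenecid in KRBH (10 mM glucose, pH 7.4). After washing, 20000 cells/well were read immediately after peptide addition (10^-12–10^-5 M range) at excitation 340/380 nm, emission 495 nm. [Ca2+]i was calculated by the Grynkiewicz equation (Kd 225 nM).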

INS-1E [3] = assay: Inhibition of [86]-Rb+-efflux in rat INS-1E cells at 10^8 to 10'6 M incubated for 30 mins followed by high-phosphate buffer addition by scintillation counting analysis; format: functional, cell-based; details: in the assay text read “high-potassium” for “high-phosphate”
Outline: (§2)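 INS-1E cells (2×10^5/well) were loaded overnight at 37 °C with 86RbCl (0.02 µCi/mL) in medium. They were then incubated 30 min at 37 °C in low-K buffer (4.6 mM KCl, pH 7.4) ± peptide, switched to high-K buffer (140 mM KCl) ± peptide, and efflux was followed over time by scintillation counting. Efflux is % of total 86Rb+ (medium plus cells); IC50 values are from three independent experiments in triplicate.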

INS-1E [4] = assay: Insulinotropic activity in rat INS-1E cells assessed as insulin exocytosis after 2 hrs by RIA in presence of ATP depletor 2-deoxy-D-glucose; format: functional, cell-based
Outline: (§3)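 INS-1E cells (2×10^5/well) were seeded 2 days before use. They were starved 2 h in glucose-free KRBH with 0.1% BSA, washed, and held another 30 min at 37 °C. Cells were then incubated 2 h at 37 °C with peptide, with 20 mM glucose or without glucose. Secreted insulin in the medium was measured by RIA against a rat insulin standard.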

INS-1E [5] = assay: Insulinotropic activity in rat INS-1E cells assessed as insulin exocytosis after 2 hrs by RIA in presence of glucose; format: functional, cell-based; outline: as §3
INS-1E [6] = assay: Insulinotropic activity in rat INS-1E cells assessed as insulin exocytosis after 2 hrs by RIA in presence of Ca2+ channel blocker nifedipine; format: functional, cell-based; outline: as §3
INS-1E [7] = assay: Insulinotropic activity in rat INS-1E cells assessed as insulin exocytosis after 2 hrs by RIA in presence of adenylyl cyclase inhibitor 2',5'-dideoxy-adenosine; format: functional, cell-based
Outline: (§4)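 INS-1E cells (2×10^5/well) were pretreated 30 min with H89 (40 μM) or 2',5'-dideoxyadenosine (50 μM). They were then starved 2 h plus 30 min in glucose-free KRBH/0.1% BSA and incubated 2 h at 37 °C with peptide ± 20 mM glucose. Insulin in the medium was quantified by RIA against a rat insulin standard.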

INS-1E [8] = assay: Insulinotropic activity in rat INS-1E cells assessed as insulin exocytosis at 10^-6 M after 2 hrs by RIA; format: functional, cell-based; outline: as §3
INS-1E [9] = assay: Effect on NGF-induced intracellular calcium release in rat INS-1E cells at 10^-8 to 10^-5 M by fluorescence assay; format: functional, cell-based
INS-1E [10] = assay: Induction of intracellular calcium release in rat INS-1E cells at 10^-6 M by fluorescence assay; format: functional, cell-based; outline: as §1
INS-1E [11] = assay: Effect on NGF-induced intracellular calcium release in rat INS-1E cells at 10^-9 M by fluorescence assay; format: functional, cell-based
Aorta = assay: Induction of rat aortic ring contraction at 10'5 M; format: functional, tissue-based
INS-1E [12] = assay: Insulinotropic activity in rat INS-1E cells assessed as insulin exocytosis after 2 hrs by RIA in presence of PKA inhibitor H89; format: functional, cell-based; outline: as §4
INS-1E [13] = assay: Inhibition of [86]-Rb+-efflux in rat INS-1E cells incubated for 30 mins followed by high-phosphate buffer addition by scintillation counting analysis; format: functional, cell-based; details: in the assay text read “high-potassium” for “high-phosphate”; outline: as §2
INS-1E [14] = assay: Insulinotropic activity in rat INS-1E cells assessed as insulin exocytosis after 2 hrs by RIA in presence of K-ATP channel opener diazoxide; format: functional, cell-based; outline: as §3

SMILES	Activity [1]	EC50 [2]	inhibition (INS-1E [3])	Activity (INS-1E [4])	Activity (INS-1E [5])	Activity (INS-1E [6])	Activity (INS-1E [7])	Activity (INS-1E [8])	Activity (INS-1E [9])	Activity (INS-1E [10])	Activity (INS-1E [11])	Activity (Aorta)	Activity (INS-1E [12])	Activity (INS-1E [13])	Activity (INS-1E [14])
CC(C)C[C@@H]1NC(=O)[C@H](CO)NC(=O)[C@H](CC(N)=O)NC(=O)[C@H](CCCCN)NC(=O)[C@@H]2CCCN2C(=O)[C@@H](NC(=O)[C@@H](N)C(C)C)CSSC[C@@H](C(=O)N[C@H]2CSSC[C@H](C(=O)N[C@@H](CC(N)=O)C(=O)O)NC(=O)[C@H](CCCNC(=N)N)NC(=O)[C@H](CC(=O)O)NC(=O)[C@H]([C@@H](C)O)NC(=O)[C@H](CC(N)=O)NC2=O)NC(=O)[C@H](C(C)C)NC(=O)[C@H](Cc2ccc(O)cc2)NC(=O)[C@H](CCCCN)NC(=O)[C@H](C(C)C)NC(=O)[C@H](CC(C)C)NC1=O	Non-toxic	2.14 nM	–	–	–	–	–	–	–	–	–	–	–	–	–
CN(CCc1ccc(Cl)c(Cl)c1)CC(O)COc1ccc(NS(C)(=O)=O)cc1 (stereo unspecified)	–	–	Active	–	–	–	–	–	–	–	–	–	–	–	–
CC(C)C[C@@H]1NC(=O)[C@H](CO)NC(=O)[C@H](CC(N)=O)NC(=O)[C@H](CCCCN)NC(=O)[C@@H]2CCCN2C(=O)[C@@H](NC(=O)[C@@H](N)C(C)C)CSSC[C@@H](C(=O)N[C@H]2CSSC[C@H](C(=O)N[C@@H](CC(N)=O)C(=O)O)NC(=O)[C@H](CCCNC(=N)N)NC(=O)[C@H](CC(=O)O)NC(=O)[C@H]([C@@H](C)O)NC(=O)[C@H](CC(N)=O)NC2=O)NC(=O)[C@H](CCCCN)NC(=O)[C@H](Cc2ccc(O)cc2)NC(=O)[C@H](CCCCN)NC(=O)[C@H](C(C)C)NC(=O)[C@H](CC(C)C)NC1=O	Non-toxic	–	–	Active	Dose-dependent effect	inactive	Dose-dependent effect	Active	Active	Active	inactive	inactive	Dose-dependent effect	Dose-dependent effect	Active
